Data from ChEMBL document CHEMBL1143102, “Synthesis, radiofluorination, and in vitro evaluation of pyrazolo[1,5-a]pyridine-based dopamine D4 receptor ligands: discovery of an inverse agonist radioligand for PET” (J Med Chem, 2008).

How the values were obtained:
[1] = Lipophilicity, log D at pH 7.4; type: physicochemical; details: buffer
In short: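 Shake-flask partition of about 25 kBq 18F-labeled compound between 1-octanol and PBS pH 7.4, mixed 3 min at room temperature and centrifuged. Triplicate 100 µL samples of each phase are gamma-counted. log D7.4 = log(cpm octanol/cpm buffer), from 2–3 independent experiments in triplicate, mean ± SD.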

[2] = Stability in human serum at 37 degC after 90 mins; type: ADME, cell-free; details: read-out: Stability
In short: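 PBS-formulated 18F-labeled compound (20 µL, 250 MBq/mL) is added to 200 µL human serum and incubated at 37 °C for up to 90 min. The percentage of intact radioligand is reported.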

D(1A) dopamine receptor = D(1A) dopamine receptor (Sus scrofa, UniProt P50130); test: Displacement of [3H][…] from dopamine D1 receptor in pig striatal membrane; type: cell membranes, Striatum
Chain of D(1A) dopamine receptor (P50130 whole entry): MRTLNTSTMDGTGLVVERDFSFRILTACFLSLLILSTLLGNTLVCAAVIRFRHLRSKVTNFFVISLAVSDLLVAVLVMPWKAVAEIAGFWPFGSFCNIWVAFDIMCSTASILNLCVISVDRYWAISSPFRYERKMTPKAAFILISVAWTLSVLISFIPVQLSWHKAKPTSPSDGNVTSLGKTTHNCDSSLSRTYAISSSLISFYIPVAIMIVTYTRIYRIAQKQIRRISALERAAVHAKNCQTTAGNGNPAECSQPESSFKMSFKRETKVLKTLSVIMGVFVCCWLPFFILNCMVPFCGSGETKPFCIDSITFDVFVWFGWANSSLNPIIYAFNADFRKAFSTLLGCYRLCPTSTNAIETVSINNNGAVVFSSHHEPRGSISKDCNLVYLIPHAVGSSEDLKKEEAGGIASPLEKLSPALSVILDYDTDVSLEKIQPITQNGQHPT

D(2) dopamine receptor [3] = molecular target: T1, D(2) dopamine receptor (Homo sapiens, UniProt P14416); test: Displacement of [3H]spiperone from cloned human dopamine D2L receptor expressed in CHO cells; type: cell-based
T1 sequence (P14416 whole entry): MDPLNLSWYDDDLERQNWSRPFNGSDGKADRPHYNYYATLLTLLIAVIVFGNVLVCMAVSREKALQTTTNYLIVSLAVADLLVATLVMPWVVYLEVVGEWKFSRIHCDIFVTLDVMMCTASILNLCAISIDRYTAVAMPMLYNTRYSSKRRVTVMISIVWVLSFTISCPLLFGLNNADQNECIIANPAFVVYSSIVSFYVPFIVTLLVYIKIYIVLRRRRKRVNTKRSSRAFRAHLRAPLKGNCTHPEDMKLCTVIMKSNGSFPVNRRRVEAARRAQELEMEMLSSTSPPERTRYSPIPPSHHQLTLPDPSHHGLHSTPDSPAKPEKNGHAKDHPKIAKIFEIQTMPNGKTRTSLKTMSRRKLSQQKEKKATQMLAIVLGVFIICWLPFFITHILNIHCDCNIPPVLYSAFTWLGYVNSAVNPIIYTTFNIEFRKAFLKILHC

[4] = molecular target: 5-hydroxytryptamine receptor 2A (Sus scrofa, UniProt P50129); test: Displacement of [3H]ketanserin from 5HT2 receptor in pig cortical membranes; type: cell membranes
Chain of 5-hydroxytryptamine receptor 2A (P50129 whole entry): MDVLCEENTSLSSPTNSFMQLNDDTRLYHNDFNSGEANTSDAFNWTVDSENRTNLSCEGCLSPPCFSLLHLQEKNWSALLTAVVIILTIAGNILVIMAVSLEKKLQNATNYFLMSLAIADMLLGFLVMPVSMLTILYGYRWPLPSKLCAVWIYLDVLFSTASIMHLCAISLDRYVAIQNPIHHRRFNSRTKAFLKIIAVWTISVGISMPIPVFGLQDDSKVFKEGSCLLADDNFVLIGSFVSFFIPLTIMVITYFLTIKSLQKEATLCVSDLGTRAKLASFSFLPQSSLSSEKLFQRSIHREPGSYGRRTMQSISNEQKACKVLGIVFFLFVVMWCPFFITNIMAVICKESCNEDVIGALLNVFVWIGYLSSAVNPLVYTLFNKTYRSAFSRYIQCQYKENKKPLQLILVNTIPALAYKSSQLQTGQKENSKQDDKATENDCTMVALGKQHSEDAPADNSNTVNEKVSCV
In short: (§1)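 Competition binding on porcine cortical membranes. Radioligands, each at 0.5 nM final: [3H]8-OH-DPAT for 5-HT1A, [3H]ketanserin for 5-HT2, [3H]prazosin for α1.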

[5] = Displacement of [3H]8-OH-DPAT from 5HT1A receptor in pig cortical membranes; type: cell membranes, Sus scrofa; in short: as §1
[6] = Displacement of [3H]spiperone from cloned human dopamine D4.4 receptor expressed in CHO cells; type: cell-based
[7] = Displacement of [3H]prazosin from adrenergic alpha1 receptor in pig cortical membranes; type: cell membranes, Sus scrofa; in short: as §1
D(3) dopamine receptor = D(3) dopamine receptor (Homo sapiens, UniProt P35462); test: Displacement of [3H]spiperone from cloned human dopamine D3 receptor expressed in CHO cells; type: cell-based
Chain of D(3) dopamine receptor (P35462 whole entry): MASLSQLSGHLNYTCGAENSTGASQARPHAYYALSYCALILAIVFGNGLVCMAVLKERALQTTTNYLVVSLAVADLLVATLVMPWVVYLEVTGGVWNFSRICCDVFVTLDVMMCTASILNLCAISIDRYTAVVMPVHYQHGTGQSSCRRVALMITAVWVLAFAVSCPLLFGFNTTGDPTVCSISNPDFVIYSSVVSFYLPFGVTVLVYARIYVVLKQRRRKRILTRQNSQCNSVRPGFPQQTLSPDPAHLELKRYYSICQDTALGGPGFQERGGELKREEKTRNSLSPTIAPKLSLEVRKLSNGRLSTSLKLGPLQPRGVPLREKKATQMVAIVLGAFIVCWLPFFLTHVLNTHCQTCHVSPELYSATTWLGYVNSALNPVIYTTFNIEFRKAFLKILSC

D(2) dopamine receptor [8] = molecular target: T1, D(2) dopamine receptor; test: Displacement of [3H]spiperone from cloned human dopamine D2S receptor expressed in CHO cells; type: cell-based
[9] = Agonist activity at rat dopamine D4.2 receptor expressed in CHO10001A cells assessed as incorporation of [3H]thymidine relative to quinpirole; type: functional
[10] = Agonist activity at rat dopamine D4.2 receptor expressed in CHO10001A cells assessed as incorporation of [3H]thymidine; type: functional, cell-based
[11] = molecular target: T2, D(4) dopamine receptor (Rattus norvegicus) (UniProt P30729); test: Displacement of 2-[4-(2-(2-[18F]fluoroethoxy)phenyl)piperazin-1-ylmethyl]pyrazolo[1,5-alpha]pyridine from dopamine D4 receptor in Sprague-Dawley rat brain
T2 sequence (whole entry): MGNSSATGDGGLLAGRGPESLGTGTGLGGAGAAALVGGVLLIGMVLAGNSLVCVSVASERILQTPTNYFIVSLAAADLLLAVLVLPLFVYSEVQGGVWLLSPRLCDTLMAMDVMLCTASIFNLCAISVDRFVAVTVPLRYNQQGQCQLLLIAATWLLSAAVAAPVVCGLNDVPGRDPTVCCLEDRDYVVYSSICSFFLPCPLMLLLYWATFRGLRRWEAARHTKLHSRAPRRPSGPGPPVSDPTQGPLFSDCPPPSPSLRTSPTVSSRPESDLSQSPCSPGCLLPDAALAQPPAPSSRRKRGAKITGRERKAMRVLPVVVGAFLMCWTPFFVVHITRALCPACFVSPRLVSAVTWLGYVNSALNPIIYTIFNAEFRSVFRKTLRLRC
In short: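 In vitro autoradiography on 20 µm coronal brain cryosections from female Sprague–Dawley rats. Sections are preincubated 2 × 5 min, then incubated 60 min at room temperature with 110 kBq/mL [18F] radioligand, ± competitor (1 µM). Buffer: Tris-HCl, NaCl, EDTA, MgCl2 pH 7.4, with 0.5 µM DTG and 0.1 µM pindolol. Sections are washed cold, imaged by real-time autoradiography, and ROI intensities (cpm/mm2) are defined by HE counterstaining.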

Homo sapiens [12] = organism: Homo sapiens; test: Selectivity for human dopamine D4.4 receptor over human dopamine D2L receptor
Homo sapiens [13] = organism: Homo sapiens; test: Selectivity for human dopamine D4.4 receptor over human dopamine D2S receptor
Homo sapiens [14] = organism: Homo sapiens; test: Selectivity for human dopamine D4.4 receptor over human dopamine D3 receptor

Structure (SMILES) | logD [1] | remaining at 1.5 h [2] [%] | Ki (D(1A) dopamine receptor) [nM] | Ki (D(2) dopamine receptor [3]) [nM] | Ki [4] [nM] | Ki [5] [nM] | Ki [6] [nM] | Ki [7] [nM] | Ki (D(3) dopamine receptor) [nM] | Ki (D(2) dopamine receptor [8]) [nM] | Efficacy [9] [%] | EC50 [10] [nM] | Activity [11] [%] | Ratio Ki (Homo sapiens [12]) | Ratio Ki (Homo sapiens [13]) | Ratio Ki (Homo sapiens [14])
[18F]c1cccc(N2CCN(Cc3cnn4ccccc34)CC2)n1 | 1.98 | > 98 | – | – | – | – | – | – | – | – | – | – | – | – | – | –
Oc1ccccc1N1CCN(Cc2cnn3ccccc23)CC1 | – | – | 2800 | 4500 | 1500 | 680 | 44 | 26 | 2200 | 4700 | – | – | – | – | – | –
FCCOc1ccccc1N1CCN(Cc2cnn3ccccc23)CC1 | – | – | 2500 | 150 | 2900 | 120 | 1.6 | 5.4 | 320 | 180 | 71 | 1 | – | – | – | –
[18F]CCOc1ccc(N2CCN(Cc3cnn4ccccc34)CC2)cc1 | 2.12 | > 96 | – | – | – | – | – | – | – | – | – | – | – | – | – | –
CCc1cc(Cl)c(OC)c(C(=O)NC[C@@H]2CCCN2CC)c1O | – | – | – | – | – | – | – | – | – | – | – | – | 65 | – | – | –
[18F]c1cccc(N2CCN(Cc3cc4ccccn4n3)CC2)n1 | 1.78 | > 99 | – | – | – | – | – | – | – | – | – | – | – | – | – | –
Brc1cccc(N2CCN(Cc3cnn4ccccc34)CC2)n1 | – | – | 3900 | 210 | 1200 | 120 | 2.6 | 21 | 410 | 150 | – | – | – | – | – | –
Oc1ccc(N2CCN(Cc3cnn4ccccc34)CC2)cc1 | – | – | 9900 | 6100 | 24700 | 12000 | 20 | 82 | 3400 | 87000 | – | – | – | – | – | –
[18F]CCOc1ccc(N2CCN(Cc3cc4ccccn4n3)CC2)cc1 | 1.99 | > 99 | – | – | – | – | – | – | – | – | – | – | – | – | – | –
Clc1ccc(N2CCN(Cc3cnn4ccccc34)CC2)cc1 [FAUC 113] | – | – | – | – | – | 1400 | 5.8 | 240 | – | – | 26 | – | – | – | – | –
Brc1cccc(N2CCN(Cc3cc4ccccn4n3)CC2)n1 | – | – | 18000 | 880 | 4400 | 360 | 7.9 | 240 | 930 | 550 | – | – | – | – | – | –
Clc1ccc(N2CCN(Cc3cc4ccccn4n3)CC2)cc1 | – | – | – | – | – | 1700 | 2.2 | 270 | – | – | <3 | – | 78 | 1550 | 2860 | 2410
CCCN1CCC[C@@H]2Cc3n[nH]cc3C[C@H]21 [QUINPIROLE] | – | – | – | – | – | – | – | – | – | – | – | 7.1 | – | – | – | –
FCCOc1ccc(N2CCN(Cc3cc4ccccn4n3)CC2)cc1 | – | – | 29000 | 30000 | 5500 | 1400 | 13 | 4100 | 15000 | 50000 | -37 | 9.1 | – | 2310 | 3850 | 1150
FCCOc1ccccc1N1CCN(Cc2cc3ccccn3n2)CC1 | – | – | 4800 | 46 | 13000 | 5700 | 1.3 | 40 | 940 | 79 | 49 | 0.8 | – | 35 | 61 | 723
Fc1cccc(N2CCN(Cc3cnn4ccccc34)CC2)n1 | – | – | 7300 | 330 | 5400 | 290 | 8.8 | 87 | 590 | 220 | – | – | – | 38 | 25 | 67
FCCOc1ccc(N2CCN(Cc3cnn4ccccc34)CC2)cc1 | – | – | 33000 | 66000 | 14000 | 13000 | 28 | 4500 | 8700 | 79000 | -41 | 18 | – | 2360 | 2820 | 311
Fc1cccc(N2CCN(Cc3cc4ccccn4n3)CC2)n1 | – | – | 30000 | 3400 | 9700 | 1200 | 24 | 910 | 3400 | 1700 | – | – | – | 142 | 71 | 142
[18F]CCOc1ccccc1N1CCN(Cc2cnn3ccccc23)CC1 | 2.15 | – | – | – | – | – | – | – | – | – | – | – | – | – | – | –
